Laboratory results as given in ChEMBL document CHEMBL4270642, “Boronic ester-linked macrocyclic lipopeptides as serine protease inhibitors targeting Escherichia coli type I signal peptidase” (Eur J Med Chem, 2018).
Converted amounts (≈) assume the structure as drawn.

Legend:
[1] = tested on: Pseudomonas aeruginosa; assay: Antibacterial activity against efflux defective Pseudomonas aeruginosa PAO750 after 16 to 20 hrs by broth microdilution method; type: functional
In short: (§1)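 Broth microdilution in cation-adjusted Mueller-Hinton II per EUCAST/CLSI; two-fold compound series 64 down to 0.25 µg/mL final. Inoculum from fresh colonies (non-selective agar, 18-24 h, 35 ± 2 °C), adjusted to 0.5 McFarland, diluted to about 5 × 10^5 CFU/mL final. Static incubation 16-20 h at 35 ± 2 °C; MIC read visually as complete growth inhibition against medium-only wells.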

[2] = biological target: Signal peptidase I (Escherichia coli K-12) (UniProt P00803); assay: Inhibition of Escherichia coli type 1 signal peptidase lepB assessed as residual activity at 0.0098 uM preincubated for 10 mins followed by Dabcyl-VGGTATAYGAFSRPGLE-(EDANS)-OH substrate addition measured after 2 hrs by FRET based assay (reference value: 100%)
Chain of Signal peptidase I (Escherichia coli K-12) (P00803 whole entry): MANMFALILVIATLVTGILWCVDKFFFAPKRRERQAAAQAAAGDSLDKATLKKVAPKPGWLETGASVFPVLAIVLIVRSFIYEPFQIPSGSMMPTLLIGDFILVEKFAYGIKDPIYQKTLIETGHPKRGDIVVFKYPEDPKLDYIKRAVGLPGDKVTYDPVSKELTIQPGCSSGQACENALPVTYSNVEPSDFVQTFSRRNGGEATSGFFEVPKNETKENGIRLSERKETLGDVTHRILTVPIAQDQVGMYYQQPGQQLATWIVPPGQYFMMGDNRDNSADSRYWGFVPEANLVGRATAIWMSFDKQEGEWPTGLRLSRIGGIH
In short: (§2)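 EcLepB (about 50 nM estimated) preincubated 10 min with compound. Reaction started with Dabcyl/EDANS FRET peptide at 8 µM final (Km 20 µM). Fluorescence followed continuously at 535 nm, 22 °C, for 2 h. Cleavage rates plotted against inhibitor concentration; IC50 from non-linear regression of sigmoidal dose-response curves.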

[3] = tested on: Pseudomonas aeruginosa; assay: Antibacterial activity against Pseudomonas aeruginosa PAO1 after 16 to 20 hrs by broth microdilution method; type: functional; in short: as §1
[4] = biological target: Signal peptidase I (Escherichia coli K-12) (UniProt P00803); assay: Inhibition of Escherichia coli type 1 signal peptidase lepB assessed as residual activity at 0.0195 uM preincubated for 10 mins followed by Dabcyl-VGGTATAYGAFSRPGLE-(EDANS)-OH substrate addition measured after 2 hrs by FRET based assay (reference value: 100%); in short: as §2
[5] = biological target: Signal peptidase I (Escherichia coli K-12) (UniProt P00803); assay: Inhibition of Escherichia coli type 1 signal peptidase lepB assessed as residual activity at 0.1563 uM preincubated for 10 mins followed by Dabcyl-VGGTATAYGAFSRPGLE-(EDANS)-OH substrate addition measured after 2 hrs by FRET based assay (reference value: 100%); in short: as §2
[6] = biological target: Signal peptidase I (Escherichia coli K-12) (UniProt P00803); assay: Inhibition of Escherichia coli type 1 signal peptidase lepB assessed as residual activity at 5 uM preincubated for 10 mins followed by Dabcyl-VGGTATAYGAFSRPGLE-(EDANS)-OH substrate addition measured after 2 hrs by FRET based assay (reference value: 100%); in short: as §2
[7] = biological target: Signal peptidase I (Escherichia coli K-12) (UniProt P00803); assay: Inhibition of Escherichia coli type 1 signal peptidase lepB assessed as residual activity at 0.0012 uM preincubated for 10 mins followed by Dabcyl-VGGTATAYGAFSRPGLE-(EDANS)-OH substrate addition measured after 2 hrs by FRET based assay (reference value: 100%); in short: as §2
[8] = tested on: Escherichia coli; assay: Antibacterial activity against tolC deficient Escherichia coli CH3130 after 16 to 20 hrs by broth microdilution method; type: functional; in short: as §1
[9] = biological target: Signal peptidase I (Escherichia coli K-12, UniProt P00803); assay: Inhibition of Escherichia coli type 1 signal peptidase lepB preincubated for 10 mins followed by Dabcyl-VGGTATAYGAFSRPGLE-(EDANS)-OH substrate addition measured after 2 hrs by FRET based assay; in short: as §2
Chain of Signal peptidase I (P00803 whole entry): as above

[10] = tested on: HepG2; assay: Cytotoxicity against human HepG2 cells after 72 hrs by FMSA; type: cell-based; settings: HepG2, 72 h
In short: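 HepG2 (ATCC) grown in EMEM with 10% FBS, pen/strep, 2 mM L-glutamine, used up to 20 passages. Seeded at 1000 cells/well, cultured overnight, then dosed acoustically from DMSO stocks. Eight two-fold dilutions in duplicate from top 64 or 32 µM; 72 h at 37 °C, 5% CO2. Fluorescein diacetate hydrolysis read at ex 485/em 530 nm; IC50 by non-linear regression.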

[11] = biological target: Signal peptidase I (Escherichia coli K-12) (UniProt P00803); assay: Inhibition of Escherichia coli type 1 signal peptidase lepB assessed as residual activity at 1.25 uM preincubated for 10 mins followed by Dabcyl-VGGTATAYGAFSRPGLE-(EDANS)-OH substrate addition measured after 2 hrs by FRET based assay (reference value: 100%); in short: as §2
[12] = biological target: Signal peptidase I (Escherichia coli K-12) (UniProt P00803); assay: Inhibition of Escherichia coli type 1 signal peptidase lepB assessed as residual activity at 0.0024 uM preincubated for 10 mins followed by Dabcyl-VGGTATAYGAFSRPGLE-(EDANS)-OH substrate addition measured after 2 hrs by FRET based assay (reference value: 100%); in short: as §2
[13] = biological target: Signal peptidase I (Escherichia coli K-12) (UniProt P00803); assay: Inhibition of Escherichia coli type 1 signal peptidase lepB assessed as residual activity at 0.0781 uM preincubated for 10 mins followed by Dabcyl-VGGTATAYGAFSRPGLE-(EDANS)-OH substrate addition measured after 2 hrs by FRET based assay (reference value: 100%); in short: as §2
[14] = tested on: Klebsiella pneumoniae; assay: Antibacterial activity against Klebsiella pneumoniae ATCC 13883 after 16 to 20 hrs by broth microdilution method; type: functional; in short: as §1
[15] = biological target: Signal peptidase I (Escherichia coli K-12) (UniProt P00803); assay: Inhibition of Escherichia coli type 1 signal peptidase lepB assessed as residual activity at 2.5 uM preincubated for 10 mins followed by Dabcyl-VGGTATAYGAFSRPGLE-(EDANS)-OH substrate addition measured after 2 hrs by FRET based assay (reference value: 100%); in short: as §2
[16] = biological target: Signal peptidase I (Escherichia coli K-12) (UniProt P00803); assay: Inhibition of Escherichia coli type 1 signal peptidase lepB assessed as residual activity at 0.625 uM preincubated for 10 mins followed by Dabcyl-VGGTATAYGAFSRPGLE-(EDANS)-OH substrate addition measured after 2 hrs by FRET based assay (reference value: 100%); in short: as §2
[17] = biological target: Signal peptidase I (Escherichia coli K-12) (UniProt P00803); assay: Inhibition of Escherichia coli type 1 signal peptidase lepB assessed as residual activity at 10 uM preincubated for 10 mins followed by Dabcyl-VGGTATAYGAFSRPGLE-(EDANS)-OH substrate addition measured after 2 hrs by FRET based assay (reference value: 100%); in short: as §2
[18] = biological target: Signal peptidase I (Escherichia coli K-12) (UniProt P00803); assay: Inhibition of Escherichia coli type 1 signal peptidase lepB assessed as residual activity at 0.0049 uM preincubated for 10 mins followed by Dabcyl-VGGTATAYGAFSRPGLE-(EDANS)-OH substrate addition measured after 2 hrs by FRET based assay (reference value: 100%); in short: as §2
[19] = biological target: Signal peptidase I (Escherichia coli K-12) (UniProt P00803); assay: Inhibition of Escherichia coli type 1 signal peptidase lepB assessed as residual activity at 0.0391 uM preincubated for 10 mins followed by Dabcyl-VGGTATAYGAFSRPGLE-(EDANS)-OH substrate addition measured after 2 hrs by FRET based assay (reference value: 100%); in short: as §2
[20] = biological target: Signal peptidase I (Escherichia coli K-12) (UniProt P00803); assay: Inhibition of Escherichia coli type 1 signal peptidase lepB assessed as residual activity at 0.3125 uM preincubated for 10 mins followed by Dabcyl-VGGTATAYGAFSRPGLE-(EDANS)-OH substrate addition measured after 2 hrs by FRET based assay (reference value: 100%); in short: as §2
[21] = tested on: Staphylococcus aureus; assay: Antibacterial activity against Staphylococcus aureus ATCC 29213 after 16 to 20 hrs by broth microdilution method; type: functional; in short: as §1
[22] = tested on: Escherichia coli; assay: Antibacterial activity against Escherichia coli D22 CGSG 5163 harboring Ips mutant after 16 to 20 hrs by broth microdilution method; type: functional
In short: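 Broth microdilution in cation-adjusted Mueller-Hinton II broth, following EUCAST and CLSI guidelines. Two-fold series at final concentrations 64 down to 0.25 µg/mL, with medium-only and growth controls. Inoculum from fresh colonies (18-24 h, 35 °C ± 2 °C) adjusted to 0.5 McFarland, final ≈5 × 10^5 CFU/mL. Plates incubated unshaken 16-20 h at 35 °C ± 2 °C. MIC read visually as complete inhibition of growth.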

[23] = tested on: Acinetobacter baumannii; assay: Antibacterial activity against Acinetobacter baumannii ATCC 19606 after 16 to 20 hrs by broth microdilution method; type: functional; settings: ATCC 19606 = CIP 70.34 = JCM 6841; in short: as §1
[24] = biological target: Signal peptidase I (Escherichia coli K-12) (UniProt P00803); assay: Inhibition of Escherichia coli type 1 signal peptidase lepB assessed as residual activity at 0.0006 uM preincubated for 10 mins followed by Dabcyl-VGGTATAYGAFSRPGLE-(EDANS)-OH substrate addition measured after 2 hrs by FRET based assay (reference value: 100%); in short: as §2
[25] = tested on: Escherichia coli; assay: Antibacterial activity against Escherichia coli ATCC 25922 after 16 to 20 hrs by broth microdilution method; type: functional; in short: as §1
[26] = Hemolytic activity in human RBC at 100 uM after 45 mins by spectrophotometric method relative to control; type: ADME, cell-based, Erythrocyte; settings: red blood cells (erythrocytes), read-out: Activity
In short: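 Heparinized human blood; red cells washed three times in Tyrode buffer pH 7.4. Compound at 100 µM final with 1% DMSO and 50% RBC, shaken (250 rpm) 45 min at 37 °C. Cells pelleted (1000 × g, 10 min); supernatant haemoglobin at 540 nm. Percent lysis relative to buffer-only and 2% Triton X-100 controls.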

| SMILES | MIC [1] | Activity [2] | MIC [3] | Activity [4] | Activity [5] | Activity [6] | Activity [7] | MIC [8] | IC50 [9] | IC50 [10] | Activity [11] | Activity [12] | Activity [13] | MIC [14] | Activity [15] | Activity [16] | Activity [17] | Activity [18] | Activity [19] | Activity [20] | other results |
| --- | --- | --- | --- | --- | --- | --- | --- | --- | --- | --- | --- | --- | --- | --- | --- | --- | --- | --- | --- | --- | --- |
| CCCCCCc1ccc(-c2ccc(C(=O)N[C@@H](CCCN)C(=O)N(C)[C@H](C(=O)N[C@@H](C)C(=O)N[C@H]3Cc4cn(nn4)CCCN4C[C@@H]5OB(O[C@@H]5C4)[C@H](C)NC3=O)[C@@H](C)O)cc2)cc1 | 64 µg/mL (≈ 71.2 µM) | 88.1% | > 64 µg/mL | 75.7% | 40% | 8% | 95.3% | 16 µg/mL (≈ 17.8 µM) | 98 nM | 8500 nM | 23.6% | 95.7% | 52.1% | 32 µg/mL (≈ 35.6 µM) | 18.2% | 30.7% | 3.7% | 92.7% | 69.9% | 34.2% | MIC [21]: 32 µg/mL (≈ 35.6 µM); MIC [22]: 32 µg/mL (≈ 35.6 µM); MIC [23]: 64 µg/mL (≈ 71.2 µM); Activity [24]: 95.8%; MIC [25]: 64 µg/mL (≈ 71.2 µM); hemolysis at 0.75 h, 100 µM [26]: 9.6% |
| CCCCCCc1ccc(-c2ccc(C(=O)N[C@@H](CCCNC(=N)N)C(=O)N[C@H](C(=O)N[C@@H](C)C(=O)N[C@H]3Cc4cn(nn4)CCCN4C[C@@H]5OB(O[C@@H]5C4)[C@H](C)NC3=O)[C@@H](C)O)cc2)cc1 | 32 µg/mL (≈ 34.5 µM) | 101% | > 64 µg/mL | 97.2% | 41.7% | 27.7% | 106% | 4 µg/mL (≈ 4.32 µM) | 41 nM | 2400 nM | 35.7% | 102% | 46.5% | 16 µg/mL (≈ 17.3 µM) | 32.8% | 36% | 22.9% | 105% | 76.8% | 39.1% | MIC [21]: 16 µg/mL (≈ 17.3 µM); MIC [22]: 8 µg/mL (≈ 8.63 µM); MIC [23]: 16 µg/mL (≈ 17.3 µM); Activity [24]: 108%; MIC [25]: 16 µg/mL (≈ 17.3 µM); hemolysis at 0.75 h, 100 µM [26]: 21% |
